Reference: ChEMBL document CHEMBL4038302, “Fibroblast Activation Protein α Activated Tripeptide Bufadienolide Antitumor Prodrug with Reduced Cardiotoxicity” (J Med Chem, 2017)
Activity calls are given as the source filed them. The calls are words filed in the database; no cut-off is given here.

Legend:
Prolyl endopeptidase FAP = target: T1, Prolyl endopeptidase FAP (Homo sapiens, UniProt Q12884); assay: (§1) Prodrug activation assessed as recombinant human FAP-alpha mediated (S)-((3S,5R,8R,9S,10S,11S,13R,14S,17R)-11,14-dihydroxy-10,13-dimethyl-12-oxo-17-(2-oxo-2H-pyran-5-yl)hexadecahydro-1H-cyclopenta[a]phenanthren-3-yl) 2-aminopropanoate formation by measuring intrinsic clearance after 90 mins by UPLC-MS/MS analysis; conditions: 1.5 h
T1 sequence (Q12884 whole entry): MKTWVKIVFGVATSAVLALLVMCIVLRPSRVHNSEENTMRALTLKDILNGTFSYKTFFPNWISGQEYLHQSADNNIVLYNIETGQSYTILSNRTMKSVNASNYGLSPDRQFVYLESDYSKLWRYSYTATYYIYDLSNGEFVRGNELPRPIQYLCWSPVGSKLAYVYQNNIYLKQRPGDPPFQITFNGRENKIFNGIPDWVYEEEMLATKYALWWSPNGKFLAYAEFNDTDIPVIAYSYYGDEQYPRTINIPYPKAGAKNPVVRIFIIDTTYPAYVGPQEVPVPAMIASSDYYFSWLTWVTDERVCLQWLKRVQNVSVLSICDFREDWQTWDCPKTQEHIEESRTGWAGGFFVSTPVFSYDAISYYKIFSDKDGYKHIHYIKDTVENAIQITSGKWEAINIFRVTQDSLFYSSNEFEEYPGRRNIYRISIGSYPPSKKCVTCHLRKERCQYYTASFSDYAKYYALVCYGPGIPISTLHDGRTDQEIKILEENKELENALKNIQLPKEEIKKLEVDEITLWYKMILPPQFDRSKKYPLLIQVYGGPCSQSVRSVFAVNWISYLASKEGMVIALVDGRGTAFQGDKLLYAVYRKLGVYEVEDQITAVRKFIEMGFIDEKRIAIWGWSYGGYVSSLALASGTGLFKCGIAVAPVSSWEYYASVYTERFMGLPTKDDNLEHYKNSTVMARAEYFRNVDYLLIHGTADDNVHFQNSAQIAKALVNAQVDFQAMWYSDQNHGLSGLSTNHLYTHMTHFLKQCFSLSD
Procedure, shortened: (§2)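 Prodrug at 0.625–40 μmol/L incubated with rhFAPα at 0.45 μg/mL and internal standard in 0.2 mL PBS, pH 7.4, at 37 °C for 90 min. Quenched with MeCN and spun at 18 000g for 15 min; product measured by UPLC-MS/MS. S50 and Vmax fitted with an allosteric sigmoidal model; CLint = Vmax/S50. Three independent experiments.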

MDA-MB-231 [1] = assay: Antiproliferative activity against FAP-alpha deficient human MDA-MB-231 cells incubated for 48 hrs by MTT assay; type: functional, cell-based; conditions: MDA-MB-231, 48 h
Procedure, shortened: (§3)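 Cells grown in DMEM with 10% FBS and 1% penicillin-streptomycin at 37 °C, 5% CO2; 10% heat-inactivated FBS used during cytotoxicity testing to exclude serum FAP activity. Viability read by MTT; IC50 as mean ± SEM of at least three independent experiments. Transfected lines were made from MDA-MB-231 with human FAPα plasmid or empty pCMV6-Entry vector and checked by Western blot at 48 h.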

[2] = Cytotoxicity in BMSC (unknown origin) assessed as cell viability at 1000 nmol/L after 72 hrs by MTT assay; type: cell-based; conditions: unidentified, 1 µM
MCF7 = assay: Antiproliferative activity against FAP-alpha deficient human MCF7 cells incubated for 48 hrs by MTT assay; type: functional, cell-based; conditions: MCF7, 48 h; procedure, shortened: as §3
MDA-MB-231 [3] = assay: Antiproliferative activity against human MDA-MB-231 cells transfected with human FAP-alpha incubated for 48 hrs by MTT assay; type: functional, cell-based; conditions: MDA-MB-231, 48 h; procedure, shortened: as §3
MDA-MB-231 [4] = assay: Antiproliferative activity against human MDA-MB-231 cells transfected with pCMV6 incubated for 48 hrs by MTT assay; type: functional, cell-based; conditions: MDA-MB-231, 48 h; procedure, shortened: as §3
MDA-MB-435 = assay: Antiproliferative activity against wild type human MDA-MB-435 cells expressing FAP-alpha incubated for 48 hrs by MTT assay; type: functional, cell-based; conditions: MDA-MB-435, 48 h; procedure, shortened: as §3
MDA-MB-231 [5] = assay: Antiproliferative activity against human MDA-MB-231 cells assessed as decrease in cell viability at 62.5 to 500 nmol/L after 72 hrs by MTT assay; type: functional, cell-based
[6] = system: [H][C@]12CC[C@@]3([H])[C@@]4(O)CC[C@H](c5ccc(=O)oc5)[C@@]4(C)C(=O)[C@@H](O)[C@]3([H])[C@@]1(C)CC[C@H](OC(=O)[C@@H](NC(=O)[C@@H]1CCCN1C(=O)CNC(=O)OCc1ccccc1)C(C)C)C2; assay: as §1, with “2-amino-3-methylbutanoate” for “2-aminopropanoate”, “concentration of test compound gives half-maximal activity” for “intrinsic clearance”; procedure, shortened: as §2
[7] = system: [H][C@]12CC[C@@]3([H])[C@@]4(O)CC[C@H](c5ccc(=O)oc5)[C@@]4(C)C(=O)[C@@H](O)[C@]3([H])[C@@]1(C)CC[C@H](OC(=O)[C@H](C)NC(=O)[C@@H]1CCCN1C(=O)CNC(=O)OCc1ccccc1)C2; assay: as §1, with “concentration of test compound gives half-maximal activity” for “intrinsic clearance”; procedure, shortened: as §2
[8] = system: [H][C@]12CC[C@@]3([H])[C@@]4(O)CC[C@H](c5ccc(=O)oc5)[C@@]4(C)C(=O)[C@@H](O)[C@]3([H])[C@@]1(C)CC[C@H](OC(=O)Cc1ccc(NC(=O)[C@@H]3CCCN3C(=O)CNC(=O)OCc3ccccc3)cc1)C2; assay: Prodrug activation assessed as recombinant human FAP-alpha mediated 5-((3S,5R,8R,9S,10S,11S,13R,14S,17R)-3-(2-(4-aminophenyl)acetyl)-11,14-dihydroxy-10,13-dimethyl-12-oxohexadecahydro-1H-cyclopenta[a]phenanthren-17-yl)-2H-pyran-2-one formation by measuring concentration of test compound gives half-maximal activity after 90 mins by UPLC-MS/MS analysis; procedure, shortened: as §2
[9] = system: [H][C@]12CC[C@@]3([H])[C@@]4(O)CC[C@H](c5ccc(=O)oc5)[C@@]4(C)C(=O)[C@@H](O)[C@]3([H])[C@@]1(C)CC[C@H](OC(=O)[C@H](Cc1c[nH]c3ccccc13)NC(=O)[C@@H]1CCCN1C(=O)CNC(=O)OCc1ccccc1)C2; assay: Prodrug activation assessed as recombinant human FAP-alpha mediated (S)-((3S,5R,8R,9S,10S,11S,13R,14S,17R)-11,14-dihydroxy-10,13-dimethyl-12-oxo-17-(2-oxo-2H-pyran-5-yl)hexadecahydro-1H-cyclopenta[a]phenanthren-3-yl) 2-amino-3-(1H-indol-3-yl)propanoate formation by measuring concentration of test compound gives half-maximal activity after 90 mins by UPLC-MS/MS analysis; procedure, shortened: as §2

C[C@H](NC(=O)[C@@H]1CCCN1C(=O)CNC(=O)OCc1ccccc1)C(=O)O[C@H]1CC[C@@]2(C)[C@H](CC[C@@H]3[C@@H]2[C@H](O)C(=O)[C@]2(C)[C@@H](c4ccc(=O)oc4)CC[C@]32O)C1
CL (Prolyl endopeptidase FAP): 23240 µL/min/mg

C[C@]12CC[C@H](OC(=O)[C@@H](N)Cc3c[nH]c4ccccc34)C[C@H]1CC[C@@H]1[C@@H]2[C@H](O)C(=O)[C@]2(C)[C@@H](c3ccc(=O)oc3)CC[C@]12O
IC50 (MDA-MB-231 [1]): 4.81 nM | Activity [2]: Non-Toxic | IC50 (MCF7): 1.06 nM | IC50 (MDA-MB-231 [3]): 7.19 nM | IC50 (MDA-MB-231 [4]): 5.19 nM | IC50 (MDA-MB-435): 10 nM | Activity (MDA-MB-231 [5]): Active

Prolyl endopeptidase FAP (Homo sapiens)
K0.5 [6]: 34.5 µM | Vmax [6]: 0.044 µmol/min/mg | K0.5 [7]: 21.3 µM | Vmax [7]: 0.494 µmol/min/mg | K0.5 [8]: 3.68 µM | Vmax [8]: 0.026 µmol/min/mg | K0.5 [9]: 10.4 µM | Vmax [9]: 0.682 µmol/min/mg
